PERK inhibitor: block of dimerizer-induced PERK translation repression, primary screen, PERK inhibitor project, CHO PERK-DD cells, SEAP luminescence, HTS. CHO PERK-DD fusion, SEAP luminescence translation reporter. AID 1416, 2008. inhibition, % at 5.6 µM. 220,000 tested, 0.17% active. Eukaryotic translation initiation factor 2-alpha kinase 3 (Homo sapiens), Q9NZJ5;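 active = inhibition above the mean inhibition of all tested compounds plus 3 SD, set separately per screening campaign, cut at about 2.9% in these data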;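 note: PERK kinase domain activated by AP20187 dimerizer at 100 nM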
PolyA inh: polyadenylation inhibitors in yeast reporter cells, primary screen, luminescence, S. cerevisiae. S. cerevisiae SKY197-pL101 polyadenylation reporter, beta-gal luminescence; efflux-impaired pdr1/pdr3 knockout yeast; score 100 = 6 SD above DMSO. activity score, % at 12 µM. 300,000 tested, 0.02% active;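 active = lowest replicate activity score at least 50, where 100 means six control SD above control mean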;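 note: yeast exposed to compound for 9 h at 30 °C; higher score means more reporter readthrough which indicates perturbed polyadenylation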
HSF1 inhib: HSF1 inhibitors in luciferase reporter cells, primary screen, cell-based, NIH3T3, luminescence; NIH3T3-HGL HSE-luciferase, MG132-induced, luminescence 8 h; hits give low values; activity change, negative = inhibition, % at 7.5 µM (by protocol); 300,000 tested, 0.77% active;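 active = more than half of replicate wells show activity change below -50%, luminescence cut by over half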;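 note: luciferase reports HSF-1 transcriptional activity via heat shock element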
STAT3 activator: IL-6 driven STAT3 reporter potentiators, primary screen, U3A cells, luciferase, luminescence, MLSCN library; IL-6 STAT3-luciferase reporter; 100% = signal with IL-6 EC80 alone; activation (% of control), % at 5.6 µM; 190,000 tested, 0.91% active; AID 871, 2007;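 active = activation above the screen-wide mean of compound activation plus 3 SD, cut at about 130% in these data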
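Test system: STAT3-luciferase reporter U3A cells; Detection: reporter luminescence signal; Times: 1 h compound pre-exposure, 6 h IL-6 stimulation, 37 °C; Benchmarks: IL-6-only high control; Also added: IL-6 stimulus at 33 ng/mL final.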
AHR act: AHR activators, primary screen, cell-based, luminescence, luciferase reporter, human. Aryl hydrocarbon receptor (Homo sapiens), P35869. AHR-responsive luciferase reporter cells. activation, % at 5 µM. 320,000 tested, 2.5% active. AID 2796, 2010; in the data active = activation above about 47%
Hsp70 activator: Hsp70 transcriptional activators, primary screen, cell-based, HeLa, Hsp70 promoter luciferase, luminescence, 10 µM; 200,000 tested, 0.04% active; HeLa Hsp70 promoter luciferase reporter; scaled: vehicle 0, proteasome-inhibitor control 100%; activation, % at 10 µM;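 active = activation above the mean across all tested compounds plus 3 SD, cutoff set per campaign, cut at about 5.5% in these data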
Each line names hits and unclear results; the compound was inactive in the other large screens. A selection: hits, their analogues and other compounds. The true share with any hit is near 3.6%.

COc1ccc2nc(NC(=O)CN3CCOCC3)sc2c1	HSF1 inhib -88.6
CC(C#Cc1ccc2c(c1)COc1c3ccccc3nn1-2)OC(C)(C)C (configuration not stated)	PolyA inh inconclusive (no result: PERK inhibitor, STAT3 activator, Hsp70 activator)
Cc1nc2scc(-c3cccs3)c2c(=O)[nH]1	none
CC(C)(C)C(=O)/C=C/c1ccc(Oc2ccccc2)cc1	HSF1 inhib -59 (no result: STAT3 activator, AHR act, Hsp70 activator)
COc1ccccc1N(C)S(=O)(=O)c1ccc(C(=O)OCC(=O)NCCC2=CCCCC2)cc1	none
Cc1ccc(NC(=O)c2cc(=O)c3ccccc3o2)cc1	AHR act 54.8
CC(c1ccccc1)N1CCN(C(=O)CCl)CC1 (configuration not stated)	HSF1 inhib -94
CCCNC(=S)NNC(=O)c1cc(-c2cccnc2)nc2ccccc12	none (no result: PERK inhibitor, STAT3 activator, Hsp70 activator)
O=C(Nc1ccc(Cl)cc1Cl)c1cc2ccccc2o1	none (no result: PERK inhibitor, STAT3 activator, Hsp70 activator)
Cc1cc(C)nc(Nc2cccc(Cl)c2)n1	none (no result: PERK inhibitor, STAT3 activator, AHR act, Hsp70 activator)
CCC(C)c1ccc(NC(=S)N2CCN(S(C)(=O)=O)CC2)cc1 (configuration not stated)	none (no result: PERK inhibitor, STAT3 activator, Hsp70 activator)
COc1ccc(OC)c(C(C(=O)NC2CCCCC2)N(Cc2ccco2)C(=O)c2ccccn2)c1 (configuration not stated)	none (no result: PERK inhibitor, STAT3 activator, Hsp70 activator)
CC(=O)n1nc(-c2ccccc2)cc1-c1ccccc1	AHR act 58 (no result: PERK inhibitor, STAT3 activator, Hsp70 activator)
C/C(=N\NC(=O)c1c[nH]c2ccccc12)c1ccccn1	none
Cc1cccc(NC(=O)NNC(=O)c2sccc2-n2cccc2)c1	AHR act 53
CCCCCOC(=O)c1[nH]c2c(c1C)C(=O)CC(c1ccco1)C2 (configuration not stated)	AHR act 140
N#Cc1ccccc1NC(=O)C(=O)NCCCN1CCCC1=O	none (no result: PERK inhibitor, STAT3 activator, Hsp70 activator)
COc1cc(/C=N/O)ccc1OCc1ccc(C(=O)O)cc1	HSF1 inhib -77
COc1cc([C@H]2c3[nH]c4ccccc4c3C[C@H]3C(=O)N4[C@@H](c5cc(OC)c(OC)c(OC)c5)c5[nH]c6ccccc6c5C[C@H]4C(=O)N23)cc(OC)c1OC	none
O=C(Nc1ccc(S(=O)(=O)N2CCOCC2)cc1)c1ccc(Cl)cc1Cl	HSF1 inhib -66.5 (no result: PERK inhibitor, STAT3 activator, Hsp70 activator)
Cc1ccccc1N=CC1=C(O)c2ccccc2C1=O	none
c1cncc(CNc2ncnc3ccc(-c4ccc5c(c4)OCO5)cc23)c1	AHR act 53 (no result: PERK inhibitor, PolyA inh, HSF1 inhib, STAT3 activator, Hsp70 activator)
COc1cccc2[nH]c3c(N4CC(C)CC(C)C4)ncnc3c12 (configuration not stated)	none (no result: AHR act)
Cc1ccc(N=Nc2c(C)[nH]n(C(N)=S)c2=O)cc1C	AHR act 51
Cc1cc2ccccc2c(=O)n1CC(=O)Nc1ccc2c(c1)OCO2	HSF1 inhib -68
COc1ccc(-c2cn3cc(C)ccc3n2)cc1Br	none
Cc1cc(N2CCOCC2)n2ncc(-c3ccccc3)c2n1	HSF1 inhib -61
CSc1nc(-c2ccccc2)nc(N)c1C(C)=O	none
O=S(=O)(Nc1ncnc2sc3c(c12)CCC3)c1ccc(Cl)s1	AHR act 47.9
CSc1ccccc1C(=O)N1CCN(c2ncccn2)CC1	HSF1 inhib -70.3
CC1(C)OC1COc1c2ccoc2cc2oc(=O)ccc12 (configuration not stated)	AHR act 68
Clc1ccc(Nc2nc3cccnc3s2)cc1	AHR act 53
CN(C(=O)Cn1c(=O)oc2cc(S(=O)(=O)N3CCCC3)ccc21)C1CCCCC1	none (no result: PERK inhibitor, STAT3 activator, Hsp70 activator)
Cc1cccc(Nc2nc(N)c([N+](=O)[O-])c(N3CCOCC3)n2)c1	none
O=C1C(=O)N(CCS(=O)(=O)c2ccccc2)c2ccc(F)cc21	none (no result: PERK inhibitor, STAT3 activator, Hsp70 activator)
COCCNC(=O)CSc1nc2scc(-c3ccccc3)c2c(=O)[nH]1	none (no result: STAT3 activator, Hsp70 activator)
Cc1ccc(-c2cnn3c(N4CCOCC4)cc(C)nc23)cc1	HSF1 inhib -68 (no result: PERK inhibitor, STAT3 activator, AHR act, Hsp70 activator)

Screening results (PubChem)
